Source: ChEMBL document CHEMBL3272240, “[1-deaminopenicillamine,4-valine]-8-D-arginine-vasopressin, a highly potent inhibitor of the vasopressor response to arginine-vasopressin” (J Med Chem, 1977)
Calls of active or inactive are those of the source. The rule behind the calls is not given here. Starred links: 1 amine or outer side, 2 acyl side, 3 side chain; linkers in the order of their positions; H or OH if unused. Positions of bridges follow the written chain, without caps; N, C: chain ends. Non-standard residues stand in square brackets, D forms with d. Residues, ends and D or L forms follow the SMILES beside them. X2 = CCC(CC)(CC(=O)[*:1])S[*:2]; X1 = CC(C)(CC(=O)[*:1])S[*:2]; Mpa = O=C(O)CCS

Columns and labels:
[1] = Antioxytocic activity in Sherman albino rat uterus assessed as inhibition of oxytocin-induced contraction; assay type: functional, tissue-based
Procedure, shortened: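 Isolated rat uterus in magnesium-free van Dyke-Hastings solution. The antagonist was added to the bath immediately before injection of agonist (USP Posterior Pituitary Reference Standard). pA2 was calculated per Schild as the −log molar antagonist concentration reducing the response to 2X units of agonist to that of X units. A pA2 was computed per assay group and reported as mean ± SE.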

[2] = tested on: Rattus norvegicus; assay: Antivasopressor activity in iv dosed phenoxybenzamine-treated rat assessed as inhibition of lysine-vasopressin-induced vasopressor response; assay type: functional, organism-based; settings: read-out: pA2 (converted)
Procedure, shortened: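 Urethane-anesthetized, phenoxybenzamine-treated rats as in the standard rat vasopressor assay. The antagonist was given iv immediately before iv injection of agonist standard, with LVP as agonist. pA2 is the −log molar antagonist concentration halving the effect of a doubled agonist dose. Peptide was assumed uniformly distributed in blood volume. pA2 was computed per assay group and reported as mean ± SE.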

[3] = tested on: Rattus norvegicus; assay: Antidiuretic activity in Brattleboro rat hereditary hypothalamic diabetes insipidus model at 100 ug/kg, sc measured over 1.7 hrs; assay type: functional, organism-based; settings: Urine
Procedure, shortened: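 Single subcutaneous injection into Brattleboro rats with hereditary hypothalamic diabetes insipidus. The value recorded is the duration, in hours, for which diuresis was inhibited (antidiuresis) after dosing.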

[4] = organism: Rattus norvegicus; assay: Antivasopressor activity in phenoxybenzamine-treated rat assessed as inhibition of norepinephrine-induced vasopressor response; assay type: functional, organism-based
[5] = organism: Rattus norvegicus; assay: Antivasopressor activity in phenoxybenzamine-treated rat assessed as inhibition of angiotensin 2-induced vasopressor response; assay type: functional, organism-based
[6] = tested on: Rattus norvegicus; assay: Antivasopressor activity in phenoxybenzamine-treated rat assessed as inhibition of arginine-vasopressin-induced vasopressor response at 10 ug/kg, iv measured for >= 2.5 hrs; assay type: functional, organism-based
Procedure, shortened: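 Rats received a single iv injection of 10 μg/kg antagonist. Vasopressor responses to AVP challenges of 10-40 mU/kg (about 25-100 ng/kg) were then followed. The duration of inhibition was recorded as an average period.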

[7] = tested on: Rattus norvegicus; assay: Antidiuretic activity in sc dosed Brattleboro rat hereditary hypothalamic diabetes insipidus model measured over 6 hrs; assay type: functional, Urine
Procedure, shortened: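 Brattleboro rats with hereditary hypothalamic diabetes insipidus received a single sc injection of 100 ng/kg. Inhibition of diuresis was followed over time to record its duration.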

[8] = tested on: Rattus norvegicus; assay: Antidiuretic activity in sc dosed Brattleboro rat hereditary hypothalamic diabetes insipidus model; assay type: functional, organism-based; settings: Urine
[9] = tested on: Rattus norvegicus; assay: Antidiuretic antagonist activity in sc dosed Brattleboro rat hereditary hypothalamic diabetes insipidus model; assay type: functional, organism-based; settings: Urine
[10] = tested on: Rattus norvegicus; assay: Ratio of dPVDAVP to compound for antidiuretic activity in sc dosed Brattleboro rat hereditary hypothalamic diabetes insipidus model
[11] = Oxytocic activity in Sherman albino rat uterus assessed as contraction; assay type: functional

CCC1(CC)CC(=O)N[C@@H](Cc2ccc(O)cc2)C(=O)N[C@@H](Cc2ccccc2)C(=O)N[C@@H](CCC(N)=O)C(=O)N[C@@H](CC(N)=O)C(=O)N[C@H](C(=O)N2CCC[C@H]2C(=O)N[C@@H](CCCCN)C(=O)NCC(N)=O)CSS1 (YFQNCPKG-NH2; linker N-5 via X2)
pA2 [1]: 6.84
Kb [2]: 70.8 nM

N=C(N)NCCC[C@H](NC(=O)[C@@H]1CCCN1C(=O)[C@@H]1CSSC[C@H](N)C(=O)N[C@@H](Cc2ccc(O)cc2)C(=O)N[C@@H](Cc2ccccc2)C(=O)N[C@@H](CCC(N)=O)C(=O)N[C@@H](CC(N)=O)C(=O)N1)C(=O)NCC(N)=O
Activity [3]: Active

CC(C)[C@@H]1NC(=O)[C@H](Cc2ccccc2)NC(=O)[C@H](Cc2ccc(O)cc2)NC(=O)CC(C)(C)SSC[C@@H](C(=O)N2CCC[C@H]2C(=O)N[C@H](CCCNC(=N)N)C(=O)NCC(N)=O)NC(=O)[C@H](CC(N)=O)NC1=O (YFVNCP[dR]G-NH2; linker N-5 via X1)
pA2 [1]: 7.23
inhibition [4]: inactive
inhibition [5]: inactive
inhibition [6]: Active
Activity [7]: 123 U/mg
Activity [8]: Active
Activity [9]: inactive

CC(C)[C@@H]1NC(=O)[C@H](Cc2ccccc2)NC(=O)[C@H](Cc2ccc(O)cc2)NC(=O)CCSSC[C@@H](C(=O)N2CCC[C@H]2C(=O)N[C@H](CCCNC(=N)N)C(=O)NCC(N)=O)NC(=O)[C@H](CC(N)=O)NC1=O ([Mpa]YFVNCP[dR]G-NH2; disulfide 1-6)
Ratio [10]: 10
Activity [7]: 1230 U/mg
Activity [11]: 8 U/mg
